# Laboratory results from ChEMBL document CHEMBL4406880, “Design, synthesis, and bioactivity of dihydropyrimidine derivatives as kinesin spindle protein inhibitors” (Bioorg Med Chem, 2019).
# How the values were obtained:
# [1] = system: DU-145; assay: Growth inhibition of human DU145 cells assessed as growth percentage at 10 uM incubated for 48 hrs by sulforhodamine B assay relative to control; type: functional; conditions: DU-145, 48 h, read-out: Activity
# Procedure, shortened: (§1)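 NCI-60 one-dose screen: cells in RPMI 1640 with 5% FBS and 2 mM L-glutamine, plated at 5,000–40,000 cells/well and preincubated 24 h at 37 °C, 5% CO2. Compound is added from a DMSO stock to a final 10 µM and incubated 48 h. Cells are TCA-fixed and stained with sulforhodamine B, read at 515 nm. Output is % growth versus untreated control, with a time-zero plate.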
# [2] = system: NCI-H522; assay: Growth inhibition of human NCI-H522 cells assessed as growth percentage at 10 uM incubated for 48 hrs by sulforhodamine B assay relative to control; type: functional; conditions: NCI-H522, 48 h, read-out: Activity
# Procedure, shortened: (§2)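 NCI-60 one-dose screen. Cells in RPMI 1640 with 5% FBS and 2 mM L-glutamine, seeded at 5,000–40,000 cells/well according to doubling time, and preincubated overnight at 37 °C, 5% CO2. A time-zero plate was TCA-fixed at drug addition. Compound from DMSO stock, final 10 µM, 48 h; DMSO vehicle controls. Fixation with TCA, 10% final (16% for suspension cells). SRB stain, Tris solubilization, A515. Result given as % growth versus untreated cells.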
# [3] = system: SF-268; assay: Growth inhibition of human SF268 cells assessed as growth percentage at 10 uM incubated for 48 hrs by sulforhodamine B assay relative to control; type: functional; conditions: SF-268, 48 h, read-out: Activity
# Procedure, shortened: (§3)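 NCI-60 single-dose screen. Cells were grown in RPMI 1640 with 5% FBS and 2 mM L-glutamine and plated at 5,000–40,000 cells/well. After an overnight preincubation at 37 °C in 5% CO2, compound was added at a final 10 µM from a DMSO stock, with DMSO/PBS controls. After 48 h, cells were TCA-fixed and stained with 0.4% SRB, and absorbance was read at 515 nm. Growth is given as a percentage of untreated control.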
# [4] = system: NCI-H226; assay: Growth inhibition of human NCI-H226 cells assessed as growth percentage at 10 uM incubated for 48 hrs by sulforhodamine B assay relative to control; type: functional; conditions: NCI-H226, 48 h, read-out: Activity; procedure, shortened: as §2
# [5] = system: OVCAR-8; assay: Growth inhibition of human OVCAR8 cells assessed as growth percentage at 10 uM incubated for 48 hrs by sulforhodamine B assay relative to control; type: functional; conditions: OVCAR-8, 48 h, read-out: Activity; procedure, shortened: as §3
# [6] = system: SK-MEL-5; assay: Growth inhibition of human SK-MEL-5 cells assessed as growth percentage at 10 uM incubated for 48 hrs by sulforhodamine B assay relative to control; type: functional; conditions: SK-MEL-5, 48 h, read-out: Activity; procedure, shortened: as §3
# [7] = system: EKVX; assay: Growth inhibition of human EKVX cells assessed as growth percentage at 10 uM incubated for 48 hrs by sulforhodamine B assay relative to control; type: functional; conditions: read-out: Activity; procedure, shortened: as §1
# [8] = system: SK-OV-3; assay: Growth inhibition of human SKOV3 cells assessed as growth percentage at 10 uM incubated for 48 hrs by sulforhodamine B assay relative to control; type: functional; conditions: SK-OV-3, 48 h, read-out: Activity; procedure, shortened: as §3
# [9] = system: SN12C; assay: Growth inhibition of human SN12C cells assessed as growth percentage at 10 uM incubated for 48 hrs by sulforhodamine B assay relative to control; type: functional; conditions: read-out: Activity; procedure, shortened: as §3
# [10] = system: MDA-MB-435; assay: Growth inhibition of human MDA-MB-435 cells assessed as growth percentage at 10 uM incubated for 48 hrs by sulforhodamine B assay relative to control; type: functional; conditions: MDA-MB-435, 48 h, read-out: Activity; procedure, shortened: as §2
# [11] = system: HEK293; assay: Growth inhibition of human HEK293 cells assessed as cell viability incubated for 48 hrs by MTT assay; type: cell-based; design: unit not given here
# Procedure, shortened: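 HEK 293 normal-cell growth inhibition; measured in triplicate, IC50 reported as mean ± SD.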
# [12] = Growth inhibition of human HEK293 cells assessed as cell viability at 25 ug incubated for 48 hrs by MTT assay relative to control; type: cell-based; conditions: read-out: Activity
# [13] = Growth inhibition of human HEK293 cells assessed as cell viability at 6.25 ug incubated for 48 hrs by MTT assay relative to control; type: cell-based; conditions: read-out: Activity
# [14] = Growth inhibition of human HEK293 cells assessed as cell viability at 0.39 ug incubated for 48 hrs by MTT assay relative to control; type: cell-based; conditions: read-out: Activity
# [15] = Inhibition of kinesin (unknown origin) assessed as reduction in ATPase activity using microtubule as substrate measured for 5 to mins; design: species or system Homo sapiens
# [16] = Growth inhibition of human HEK293 cells assessed as cell viability at 1.56 ug incubated for 48 hrs by MTT assay relative to control; type: cell-based; conditions: read-out: Activity
# [17] = Growth inhibition of human HEK293 cells assessed as cell viability at 100 ug incubated for 48 hrs by MTT assay relative to control; type: cell-based; conditions: read-out: Activity
SMILES,growth at 10 µM [1],growth at 10 µM [2],growth at 10 µM [3],growth at 10 µM [4],growth at 10 µM [5],growth at 10 µM [6],growth at 10 µM [7],growth at 10 µM [8],growth at 10 µM [9],growth at 10 µM [10],IC50 [11],"viability at 48 h, 25 ug [12]","viability at 48 h, 6.25 ug [13]","viability at 48 h, 0.39 ug [14]",IC50 [15],"viability at 48 h, 1.56 ug [16]","viability at 48 h, 100 ug [17]"
CC1=C(C(=O)OC(C)C)C(c2ccc3c(c2)OCO3)NC(=O)N1 (racemic),108%,91.1%,104%,101%,100%,97.6%,96.1%,105%,92.3%,110%,,,,,,,
CC(=O)C1=C(C)NC(=O)NC1c1ccc2c(c1)OCO2 (racemic),118%,91.1%,107%,99.6%,103%,100%,101%,103%,102%,105%,,,,,,,
CC1=C(C(=O)c2ccccc2)C(c2ccc3c(c2)OCO3)NC(=S)N1 (racemic),78.7%,38.3%,75.8%,66.5%,46.7%,28.2%,73.5%,51.6%,51.4%,-49.5%,62.02,57.9%,69.9%,86.8%,10.7 µM,79.5%,46%
CC1=C(C(=O)OC(C)C)C(c2ccc3c(c2)OCO3)NC(=S)N1 (racemic),109%,86.4%,103%,84.1%,102%,98.5%,94.4%,105%,105%,106%,,,,,,,
CC(=O)C1=C(C)NC(=S)NC1c1ccc2c(c1)OCO2 (racemic),111%,92.3%,100%,102%,103%,100%,106%,102%,104%,103%,,,,,,,
O=C1C2=C(NC(=S)NC2c2ccc3c(c2)OCO3)c2ccccc21 (racemic),112%,91.5%,91.8%,92.6%,102%,101%,102%,103%,95.8%,107%,,,,,,,
CC(=O)N1C(=S)NC(C)=C(C(=O)OCC(C)C)C1c1ccc2c(c1)OCO2 (racemic),99.6%,74.9%,100%,94.6%,95.9%,100%,99.8%,100%,94.8%,95.5%,,,,,,,
CC1=C(C(=O)OCC(C)C)C(c2ccc3c(c2)OCO3)NC(=O)N1 (racemic),109%,91.1%,101%,93.1%,103%,101%,95.5%,108%,105%,109%,,,,,,,
CC1=C(C(=O)c2ccccc2)C(c2ccc3c(c2)OCO3)NC(=O)N1 (racemic),105%,90.3%,100%,97.4%,99.3%,98.8%,95.1%,109%,97%,90.1%,,,,,,,
O=C1NC2=C(C(=O)c3ccccc32)C(c2ccc3c(c2)OCO3)N1 (racemic),114%,90.7%,97.4%,102%,102%,101%,97.4%,104%,100%,105%,,,,,,,
COCCOC(=O)C1=C(C)NC(=O)NC1c1ccc2c(c1)OCO2 (racemic),108%,91.8%,98%,98%,99.3%,100%,99.1%,98.8%,102%,101%,,,,,,,
CC1=C(C(=O)OCc2ccccc2)C(c2ccc3c(c2)OCO3)NC(=O)N1 (racemic),107%,87.7%,99.8%,95.9%,101%,89.8%,95.8%,105%,101%,103%,,,,,,,
CC1(C)CC(=O)C2=C(C1)NC(=O)NC2c1ccc2c(c1)OCO2 (racemic),107%,93.9%,98.8%,109%,104%,100%,107%,112%,105%,106%,33.2,50.9%,60.1%,78%,3.95 µM,71.5%,43.5%
CC(=O)N1C(=S)NC(C)=C(C(=O)OC(C)C)C1c1ccc2c(c1)OCO2 (racemic),104%,78%,100%,94.8%,96.4%,100%,99.7%,104%,93.1%,102%,,,,,,,
COCCOC(=O)C1=C(C)NC(=S)NC1c1ccc2c(c1)OCO2 (racemic),108%,94.3%,97.4%,90.2%,102%,97.6%,105%,103%,104%,104%,,,,,,,
CC1=C(C(=O)OCC(C)C)C(c2ccc3c(c2)OCO3)NC(=S)N1 (racemic),109%,82.2%,97.8%,97.1%,102%,92.5%,104%,106%,106%,103%,,,,,,,
COCCOC(=O)C1=C(C)NC(=S)N(C(C)=O)C1c1ccc2c(c1)OCO2 (racemic),106%,91.6%,98.4%,96.6%,99.3%,104%,94.1%,97%,96.7%,103%,,,,,,,
CC1=C(C(=O)OCc2ccccc2)C(c2ccc3c(c2)OCO3)NC(=S)N1 (racemic),101%,89.5%,97.3%,95.8%,97.5%,88.9%,97.5%,109%,96.8%,93.6%,,,,,,,
